{"data": "Published values pooled from the literature", "Chymotrypsinogen A": "Chymotrypsinogen A (Bos taurus, UniProt P00766)", "CDC7": "Cell division cycle 7-related protein kinase (CDC7, Homo sapiens, UniProt O00311)", "RORC": "Nuclear receptor ROR-gamma (RORC, Homo sapiens, UniProt P51449)", "SIRT2": "NAD-dependent protein deacetylase sirtuin-2 (SIRT2, Homo sapiens, UniProt Q8IXJ6)", "AMY2": "Pancreatic alpha-amylase (AMY2, Sus scrofa, UniProt P00690)", "Maoa": "Amine oxidase [flavin-containing] A (Maoa, Rattus norvegicus, UniProt P21396)", "SLC22A8": "Organic anion transporter 3 (SLC22A8, Homo sapiens, UniProt Q8TCC7)", "note": "Lines come from different studies, so protocols differ."}
{"SMILES": "O=c1oc(Cl)c(Cl)c2ccccc12", "target": "Chymotrypsinogen A", "test": "enzyme activity, inhibitor, fluorescence", "IC50 [µM]": 2.8}
{"SMILES": "CC(C)[C@H](N)c1nc2cc(-c3ccnc(F)c3)sc2c(=O)[nH]1", "target": "CDC7", "test": "enzyme activity, inhibitor", "IC50 [µM]": 0.0717}
{"SMILES": "O=C(Cc1cccs1)N[C@@H]1C(=O)N2C(C(=O)[O-])=C(C[n+]3ccccc3)CS[C@H]12", "target": "Chymotrypsinogen A", "test": "enzyme activity, inhibitor, fluorescence", "IC50 [µM]": 6}
{"SMILES": "C[C@H](CCCOc1cccc(CO)c1)[C@H]1CC[C@H]2[C@@H]3CC=C4C[C@@H](O)CC[C@]4(C)[C@H]3CC[C@]12C", "target": "RORC", "test": "reporter gene, inverse agonist, luciferase", "IC50 [µM]": 0.193}
{"SMILES": "CCNC(=O)[C@H](CCCNC(=N)CF)NC(=O)c1ccccc1", "target": "Protein-arginine deiminase type-3 (PADI3, Homo sapiens, UniProt Q9ULW8)", "test": "enzyme activity, inhibitor", "IC50 [µM]": 157}
{"SMILES": "CCCCCCCCCCCCCC(=O)NCCCC[C@H](NS(C)(=O)=O)C(=O)N[C@H](C)C(=O)N[C@@H](CCCNC(=N)N)C(N)=O", "target": "SIRT2", "test": "enzyme activity, inhibitor", "IC50 [µM]": 0.74}
{"SMILES": "CC1CN(S(=O)(=O)c2cccc(C(F)(F)F)c2)c2cc(OCc3c(F)cccc3Cl)ccc21 (centres unmarked)", "target": "RORC", "test": "ligand displacement, radioligand", "IC50 [µM]": 0.18}
{"SMILES": "O=C1Nc2ccc(Cl)cc2/C1=N/NS(=O)(=O)c1ccc(Br)cc1", "target": "AMY2", "test": "enzyme activity, inhibitor", "IC50 [µM]": 12.8}
{"SMILES": "CC(=NN=C1CS(=O)(=O)N(C)c2ccccc21)c1ccc(Cl)s1", "target": "Maoa", "test": "enzyme activity, inhibitor, fluorescence", "IC50 [µM]": 1.52}
{"SMILES": "O=C1OC[C@H]2OC(O)[C@H](O)[C@@H](O)[C@@H]2OC(=O)c2cc(O)c(O)c(O)c2-c2c(O)c(O)c3oc(=O)c4c(c(O)c(O)c5oc(=O)c2c3c54)-c2c1cc(O)c(O)c2O (mixture of isomers)", "target": "Genome polyprotein, protease (Hepatitis C virus genotype 1b, UniProt Q9WMX2)", "test": "enzyme activity, inhibitor, fluorescence", "IC50 [µM]": "< 0.1"}
{"SMILES": "Cc1cccc(S(=O)(=O)N2CCc3ccc(OCc4c(F)cccc4Cl)cc32)c1", "target": "RORC", "test": "ligand displacement, radioligand", "IC50 [µM]": 0.23}
{"SMILES": "C=C(NC(=O)[C@H](CCCCNC(=S)CCCCCCCCCCCCC)NS(C)(=O)=O)C(=O)N[C@@H](CCCNC(=N)N)C(N)=O", "target": "SIRT2", "test": "enzyme activity, inhibitor", "IC50 [µM]": 0.03}
{"SMILES": "CC(C)[C@H](N)c1nc2cc(-c3ccncc3F)sc2c(=O)[nH]1", "target": "CDC7", "test": "enzyme activity, inhibitor", "IC50 [µM]": 0.00184}
{"SMILES": "CN1CCN(c2ccc(Nc3ncc4cc(C#N)c(=O)n(C5CCCC5)c4n3)cc2)CC1", "target": "Ephrin type-A receptor 5 (EPHA5, Homo sapiens, UniProt P54756)", "test": "enzyme activity, inhibitor", "IC50 [µM]": 0.408}
{"SMILES": "O=C1Nc2ccccc2/C1=N/NS(=O)(=O)c1ccc(Cl)cc1", "target": "AMY2", "test": "enzyme activity, inhibitor", "IC50 [µM]": 3.7}
{"SMILES": "CCCCCCCC/C=C\\CCCCCCCC(=O)Oc1ccc2ccc(=O)oc2c1", "target": "DNA polymerase I, thermostable (polA, Thermus aquaticus, UniProt P19821)", "test": "enzyme activity, inhibitor", "IC50 [µM]": "> 200"}
{"SMILES": "O=C(O[C@H]1[C@@H]2C=CO[C@@H](O[C@@H]3O[C@H](CO)[C@@H](O)[C@H](O)[C@H]3O)[C@@H]2[C@@]2(CO)O[C@@H]12)c1ccc(O)cc1", "target": "SLC22A8", "test": "transporter uptake, inhibitor, radiometric", "test system": "HEK293", "setting": "10 min", "IC50 [µM]": 83}
{"SMILES": "O=S(=O)(c1cccc(-c2ccccc2)c1)N1CCc2ccc(OCc3c(F)cccc3Cl)cc21", "target": "RORC", "test": "ligand displacement, radioligand", "IC50 [µM]": 0.25}
{"SMILES": "CC(C)[C@H](N)c1nc2cc(-c3cn[nH]n3)sc2c(=O)[nH]1", "target": "CDC7", "test": "enzyme activity, inhibitor", "IC50 [µM]": 3.63}
{"SMILES": "CC(Oc1ccc2c(c1)N(S(=O)(=O)c1cccc(C(F)(F)F)c1)CC2)c1c(F)cccc1Cl (centres unmarked)", "target": "RORC", "test": "ligand displacement, radioligand", "IC50 [µM]": 0.35}
{"SMILES": "O=C(NO)c1ccc(CN(c2cnccn2)c2cnccn2)cc1", "target": "SIRT2", "test": "enzyme activity, inhibitor, fluorescence", "IC50 [µM]": "> 10"}
{"SMILES": "O=C1Nc2ccc(Cl)cc2/C1=N/NS(=O)(=O)c1ccc(Cl)cc1", "target": "AMY2", "test": "enzyme activity, inhibitor", "IC50 [µM]": 3.1}
{"SMILES": "CCCCCCCCCCCCNC(=S)NCCCC[C@H](NC(=O)OCc1ccccc1)C(=O)N[C@@H](Cc1c[nH]c2ccccc12)C(=O)N[C@@H](CCC(=O)O)C(N)=O", "target": "SIRT2", "test": "enzyme activity, inhibitor", "IC50 [µM]": 0.1}
{"SMILES": "O=S(=O)(c1cccc(C(F)(F)F)c1)N1CCc2ccc(OCc3c(Cl)cncc3Cl)cc21", "target": "RORC", "test": "ligand displacement, radioligand", "IC50 [µM]": 0.18}
{"SMILES": "O=C(O)C1=CC(=C(c2ccc(O)c(C(=O)O)c2)c2ccc(O)c(C(=O)O)c2)C=CC1=O", "target": "Flap endonuclease 1 (Homo sapiens, UniProt P39748)", "test": "enzyme activity, inhibitor, fluorescence", "setting": "with preincubation", "IC50 [µM]": 0.63}
{"SMILES": "O=S(=O)(c1ccccc1)N1CCc2ccc(OCc3c(F)cccc3Cl)cc21", "target": "RORC", "test": "ligand displacement, radioligand", "IC50 [µM]": 0.8}
{"SMILES": "O=C(O)CCc1nc(-c2ccccc2)c(-c2ccccc2)o1", "target": "SLC22A8", "test": "transporter uptake, inhibitor", "IC50 [µM]": 0.87}
{"SMILES": "CCS(=O)(=O)N1CC(CC#N)(n2cc(-c3ncnc4[nH]ccc34)cn2)C1", "target": "SLC22A8", "test": "transporter uptake, inhibitor, radiometric", "IC50 [µM]": 8.4}
{"SMILES": "O=C(O)CNC(=O)C(=O)O", "target": "Hypoxia-inducible factor 1-alpha inhibitor (HIF1AN, Homo sapiens, UniProt Q9NWT6)", "test": "enzyme activity, inhibitor, mass spectrometry", "IC50 [µM]": "< 1"}
{"SMILES": "CCCCCCCCCCCCNC(=S)NCCCC[C@H](NC(=O)C1CCCCC1)C(=O)N[C@H](C)C(=O)N[C@@H](CCCNC(=N)N)C(N)=O", "target": "SIRT2", "test": "enzyme activity, inhibitor", "IC50 [µM]": 0.16}
{"SMILES": "COc1cc(N2CCN(C)CC2)ccc1Nc1ncc2c(n1)N(C)c1ccccc1C(=O)N2", "target": "Serine/threonine-protein kinase DCLK1 (DCLK1, Homo sapiens, UniProt O15075)", "test": "enzyme activity, inhibitor, mobility shift", "IC50 [µM]": "> 1"}
{"SMILES": "C=C(NC(=O)[C@H](CCCCNC(=S)NCCCCCCCCCCCC)NS(C)(=O)=O)C(=O)N[C@@H](CCCNC(=N)N)C(N)=O", "target": "SIRT2", "test": "enzyme activity, inhibitor", "IC50 [µM]": 0.03}
{"SMILES": "COc1cc(C=CC(=O)CC(c2ccc(N(C)C)cc2)n2ccnc2)ccc1O (centres unmarked)", "target": "AMY2", "test": "enzyme activity, inhibitor, absorbance", "IC50 [µM]": 10.4}
{"SMILES": "O=S(=O)(c1cccc(C(F)(F)F)n1)N1CCc2ccc(OCc3c(F)cccc3Cl)cc21", "target": "RORC", "test": "ligand displacement, radioligand", "IC50 [µM]": 0.25}
{"SMILES": "CCCN1CCN(c2ccc(-c3cncc(Cl)c3N3CCC4(CCNC4=O)CC3)cc2)CC1", "target": "Cyclin-dependent kinase 19, with cyclin C (CDK19, Homo sapiens, UniProt Q9BWU1)", "test": "ligand displacement", "IC50 [µM]": 0.007}
{"SMILES": "C=C(C)[C@@H]1CCC(C)=C[C@H]1c1c(O)cc(CCCCC)cc1O", "target": "Prostaglandin E synthase (PTGES, Homo sapiens, UniProt O14684)", "test": "enzyme activity, inhibitor", "IC50 [µM]": "> 10"}
{"SMILES": "COc1ccc(Cl)cc1COc1ccc2c(c1)N(S(=O)(=O)c1cccc(C(F)(F)F)c1)CC2", "target": "RORC", "test": "ligand displacement, radioligand", "IC50 [µM]": 0.17}
{"SMILES": "OC[C@@H]1[C@@H](O)[C@H](O)[C@@H](O)[C@@H]2O[C@H]12", "target": "Beta-glucosidase (GBA2, Homo sapiens, UniProt Q9HCG7)", "test": "enzyme activity, inhibitor", "setting": "pH 5, lysate", "IC50 [µM]": 26.7}
{"SMILES": "COc1ccc2cc(C=NN=C3CS(=O)(=O)N(C)c4ccccc43)c(Cl)nc2c1", "target": "Maoa", "test": "enzyme activity, inhibitor, fluorescence", "IC50 [µM]": 3.43}
{"SMILES": "CCCCCCCCCCCCNC(=S)NCCCC[C@H](NC(=O)OCc1ccccc1)C(=O)N[C@@H](Cc1c[nH]c2ccccc12)C(=O)N[C@@H](CCCCN)C(N)=O", "target": "SIRT2", "test": "enzyme activity, inhibitor", "IC50 [µM]": 0.22}
{"SMILES": "CC(C)(C)C(O)/C=C/c1ccc2c(c1)OCO2 (centres unmarked)", "target": "SLC22A8", "test": "transporter uptake, inhibitor", "IC50 [µM]": 27.6}
{"SMILES": "O=C(O)c1ccnc2c(O)cccc12", "target": "Lysine-specific demethylase 4D (KDM4D, Homo sapiens, UniProt Q6B0I6)", "test": "enzyme activity, inhibitor, AlphaScreen", "IC50 [µM]": 7.3}
{"SMILES": "Cc1cccc(Nc2ccccc2C(=O)O)c1C", "target": "SLC22A8", "test": "transporter uptake, inhibitor", "IC50 [µM]": 1.75}
{"SMILES": "Cc1cnc(-c2ccc(-c3ccc(NC(=O)Nc4c(F)cc(F)cc4F)cc3F)c3c2C(=O)NC3)[nH]1", "target": "Serine/threonine-protein kinase 3 (STK3, Homo sapiens, UniProt Q13188)", "test": "enzyme activity, inhibitor", "IC50 [µM]": 0.0071}
